What was measured:
Format in all cases: functional
[1] = species: Rattus norvegicus; assay: In vitro inhibitory concentration against Total peroxyl radical-trapping antioxidant parameter(TRAP)
Outline: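 Total peroxyl radical-trapping antioxidant parameter taken from spectrophotometric reading at 417 nm of the ABTS cation radical, which forms by one-electron oxidation.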

[2] = species: Rattus norvegicus; assay: In vitro inhibitory concentration against hydroxyl radical (-OH)
[3] = species: Rattus norvegicus; assay: In vitro inhibitory concentration against lipid peroxidation (LPO)
Outline: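 Brain mitochondria from male LATI Wistar rats (0.3 mg protein) in 25 mM Tris–HCl pH 7.4 with 0.2 mM ascorbic acid, with or without compound. Peroxidation started with 0.2 mM FeSO4, 60 min at 37 °C. Stopped with 20% TCA, centrifuged, supernatant boiled 20 min with 0.5% thiobarbituric acid. TBA-reactive products read at 535 nm.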

[4] = species: Rattus norvegicus; assay: In vitro inhibitory concentration against peroxynitrite (ONOO-): using pyrogallol red bleaching assay; (na: not active)
Outline: (§1)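 Peroxynitrite scavenging measured as pyrogallol red bleaching at 542 nm. ONOO- prepared essentially by the Hughes and Nicklin method.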

[5] = species: Rattus norvegicus; assay: In vitro inhibitory concentration against NO ([…]); (na: not active)
Outline: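 NO generated by thermal breakdown of cupferron (0.2% in ethanol) at 40 °C. Samples at 0.3–100 mM in ethanol mixed with Griess–Ilosvay reagent (0.2% N-(1-naphthyl)ethylenediamine in 0.4 M HCl plus 2% sulfanilamide in 4 M HCl). Free NO estimated indirectly from its nitrite/nitrate products, absorbance read at 540 nm.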

[6] = species: Rattus norvegicus; assay: In vitro inhibitory concentration against peroxynitrite (ONOO-): using pyrogallol red bleaching assay; outline: as §1
[7] = species: Rattus norvegicus; assay: In vitro inhibitory concentration against hydroxyl radical (-OH); (na: not active)

| Structure (SMILES) | IC50 [1] [µM] | IC50 [2] [µM] | IC50 [3] [µM] | IC50 [4] | IC50 [5] | IC50 [6] [µM] | IC50 [7] |
| --- | --- | --- | --- | --- | --- | --- | --- |
| CC(C)(C)/[N+]([O-])=C/c1ccccc1 | 3060 | 43000 | 16 | Not Active |  |  |  |
| CC(C)(C)/[N+]([O-])=C/c1ccc(S(=O)(=O)[O-])cc1S(=O)(=O)[O-].[Na+].[Na+] | 437 | 1500 | 5490 | Not Active | Not Active |  |  |
| COc1c(C)c(C)c2c(c1C)CCC(C)(/C=[N+](\[O-])C(C)(C)C)O2 (configuration not stated) | 2940 |  | 23 |  |  | 3700 | Not Active |
| CC(=O)Oc1c(C)c(C)c2c(c1C)CCC(C)(/C=[N+](\[O-])C(C)(C)C)O2 (configuration not stated) | 895 |  | 10 | Not Active |  |  | Not Active |
| COc1c(C)c(C)c2c(c1C)CCC(C)(/C=[N+](\[O-])C1CC1)O2 (configuration not stated) | 296 |  | 20 |  |  | 1200 | Not Active |
| CC(=O)Oc1c(C)c(C)c2c(c1C)CCC(C)(/C=[N+](\[O-])C1CC1)O2 (configuration not stated) | 117 |  | 3.7 |  |  | 590 | Not Active |

Results, then the molecule that gave them:

| IC50 [1] [µM] | IC50 [2] [µM] | IC50 [3] [µM] | IC50 [4] | IC50 [5] | IC50 [6] [µM] | IC50 [7] | Structure (SMILES) |
| --- | --- | --- | --- | --- | --- | --- | --- |
| 6 | 150 | 0.68 |  |  | 1100 |  | Cc1c(C)c2c(c(C)c1O)CCC(C)(/C=[N+](\[O-])C1CC1)O2 (configuration not stated) |
| 5.5 | 170 | 2 |  |  | 3200 |  | Cc1c(C)c2c(c(C)c1O)CCC(C)(/C=[N+](\[O-])C(C)(C)C)O2 (configuration not stated) |
| 10 | 60 | 25 |  |  | 550 |  | Cc1c(C)c2c(c(C)c1O)CCC(C)(C(=O)O)O2 (configuration not stated) [TROLOX] |
